5 compounds from ChEMBL document CHEMBL3580585, “The synthesis of sulforaphane analogues and their protection effect against cisplatin induced cytotoxicity in kidney cells” (2014) can be followed below.

Assay [1] concerns LLC-PK1. Briefly: Renoprotective activity against cisplatin-induced cytotoxicity in pig LLC-PK1 cells assessed as cell survival at 2.5 uM after 24 hrs by WST-1 assay in presence of 25 uM cisplatin (reference value: 60%). It counts as functional, Sus scrofa. Summed up: (§1)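 Pig kidney LLC-PK1 cells were given 25 µM cisplatin to cause oxidative stress, alongside test compound in dose-response format, up to 10 µM, or up to 2.5 µM for analogues toxic at high doses. Survival was read by WST-1 assay […]. Potency was taken as the concentration giving more than 60% cell survival.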

Assay [2] deals with LLC-PK1. Briefly: Renoprotective activity against cisplatin-induced cytotoxicity in pig LLC-PK1 cells assessed as decrease in phoshorylated JNK level by western blot analysis in presence of 25 uM cisplatin. It counts as functional, cell-based. Conditions: Sus scrofa. Summed up:
(§2)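 LLC-PK1 cells were exposed to cisplatin together with several concentrations of test compound. Phospho-JNK, p53 and cleaved caspase-3 protein levels were measured 24 h after cisplatin treatment.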

Assay [3] concerns LLC-PK1. Briefly: Renoprotective activity against cisplatin-induced cytotoxicity in pig LLC-PK1 cells assessed as increase in cell survival at >1 uM by cell imaging analysis in presence of 25 uM cisplatin. To be noted: Sus scrofa. Format: functional, cell-based.
Assay [4] concerns LLC-PK1. Briefly: Renoprotective activity against cisplatin-induced cytotoxicity in pig LLC-PK1 cells assessed as decrease in apoptotic cells at 25 uM after 24 hrs by Tali image-based cytometer analysis in presence of cisplatin. Format: functional, cell-based. To be noted: Sus scrofa. Summed up:
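LLC-PK1 cells were co-treated with cisplatin and test compound, then stained so that dead cells show red and apoptotic cells green. The percentage of apoptotic cells was counted on a Tali image-based cytometer.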

The subject of assay [5] is LLC-PK1. Briefly: Renoprotective activity against cisplatin-induced cytotoxicity in pig LLC-PK1 cells assessed as decrease in cleaved caspase-3 level by western blot analysis in presence of 25 uM cisplatin. Format: functional, cell-based. To be noted: Sus scrofa. The procedure, abridged:
as §2

The subject of assay [6] is LLC-PK1. Briefly: Renoprotective activity against cisplatin-induced cytotoxicity in pig LLC-PK1 cells assessed as decrease in p53 level at 2.5 uM by western blot analysis in presence of 25 uM cisplatin. It counts as functional, cell-based. Conditions: Sus scrofa. The procedure, abridged:
as §2

In assay [7] the test system is LLC-PK1. Briefly: Renoprotective activity against cisplatin-induced cytotoxicity in pig LLC-PK1 cells assessed as cell survival at 10 uM after 24 hrs by WST-1 assay in presence of 25 uM cisplatin (reference value: 60%). It counts as functional, Sus scrofa. Summed up:
as §1

Active and inactive are the calls of the source. No cut-off for these calls is given here.

Take `S=C=NCc1cccc(Cl)c1`: the Activity in assay [1] is given as >80%.

On to `S=C=NCC(c1ccccc1)c1ccccc1`, for which the results for the Activity result in assay [2], in assay [1] and in assay [5] were “Dose-dependent effect”, 93% and “Dose-dependent effect”, respectively. For the same compound, the outcome in assay [3], in assay [4] and in assay [6] was Active.

In the case of `Oc1ccc(CCN=C=S)cc1`, in assay [1], the Activity is >80%.

Take `S=C=NCCc1ccc(N=C=S)cc1`: the Activity in assay [1] is reported as >80%.

Turning to `C[S+]([O-])CCCCN=C=S` (stereo not given) [SULFORAPHANE], in assay [7], the Activity was >77%.
